Lmaj promast: inhibitors of Leishmania major promastigote growth; 200,000 compounds, 9% hits; inhibition, % at 10 µM; Leishmania major promastigotes, resazurin fluorescence viability; AID 1063; in the data active = inhibition above about 50%;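 also: promastigotes grown with compound for 44 hours at 28 °C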
CHOP inh: blocks CHOP induction under ER stress; inhibition, % at 10 µM; CHO-K1 CHOP-promoter luciferase, tunicamycin-induced, 15-18 h; 220,000 compounds, 3.8% hits;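 active = compounds that reduced the stress-induced luciferase reporter signal by more than about 70% of percent inhibition, limit read from the data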;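 also: 0% = tunicamycin plus vehicle and 100% = wells without tunicamycin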
T cruzi inh: T. cruzi replication inhibition | T. cruzi beta-gal in NIH3T3, luminescence, 90 h | inhibition, % (concentration not given with the values) | 300,000 compounds, 1.4% hits;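 active = mean inhibition across valid replicates above about 55%, limit read from the data; inconclusive = mean below that limit but half or more replicates reach it; inactive = mean below it, under half of replicates reach it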;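 also: signal also drops with host cell toxicity which is not excluded here; 0% = plate median of DMSO wells and 100% = zero luminescence signal; higher percent means less beta-gal luminescence so fewer parasites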
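System: mouse NIH/3T3 fibroblasts infected with β-gal-expressing T. cruzi Tulahuen C4 / Input: NIH/3T3 cells, 5,000 per well / Buffer or medium: Low-serum DMEM with 2% FBS / Probe or stimulus: 5000 reporter trypomastigotes per well / Schedule: ≥90 h infection period, 3 h prior cell attachment / Measured by: GalScreen luminescence, 60 min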
UPR CHOP act: activators of apoptotic arm of unfolded protein response (CHOP); 330,000 compounds, 0.34% hits; CHO-CHOP luciferase reporter, UPR activation, luminescence; percent of tunicamycin response over DMSO baseline; activation, % at 10 µM; AID 449763;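 active = at 10 µM dose, activation of 40% or more, normalized to positive control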;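 also: 100% = tunicamycin at 10 µg/mL and 0% = DMSO alone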
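System: CHO-CHOP luciferase reporter cell line | Buffer or medium: F12 medium containing 10% fetal bovine serum | Doses: One dose, 10 µM in 0.5% DMSO | Times: 6 h compound exposure at 37 °C after overnight seeding | Signal: Luciferase luminescence | Read-out: % activation vs tunicamycin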
Dynein transport: dynein cargo transport inhibition | 3617.4 mouse cells, GR-EGFP nuclear translocation imaging; test concentration mostly 20 µM; stimulated with dexamethasone, 1 µM; active compounds read low | z-score, hits read low | 220,000 compounds, 0.47% hits;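 active = plate z-score of nuclear minus cytoplasmic receptor signal below a set negative limit, without overly bright fluorescence or cell loss, cut at about -3.5 in these data, passing the limit was not always enough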;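 also: z-score of nuclear minus cytoplasmic ring GR-EGFP intensity difference per well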
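Also added – dexamethasone, 1.0 µM final · Buffer or medium – tet-free, stripped-serum medium · Schedule – induction 48 h, compound 1 h, agonist 30 min · Detection – formaldehyde fixation, Hoechst nuclear stain, 10x automated fluorescence imaging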
XBP1 UPR activ: adaptive UPR (XBP1) activation; CHO-XBP1 luciferase reporter, IRE1-XBP1 UPR activation, luminescence; percent of tunicamycin response, DMSO as zero; activation, % at 20 µM; 330,000 compounds, 0.33% hits;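 active = versus positive control, 20 µM dose yields 30% or more activation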;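 also: 100% = tunicamycin at 10 µg/mL and 0% = DMSO only wells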
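assay system = CHO-XBP1 luciferase reporter cells | amount = 1000 cells/well | buffer or medium = F12 plus 10% FBS | compound dosing = single point, 20 µM final compound, 1% DMSO | incubation = 16-18 h cell attachment at 37 °C, then 6 h compound exposure | detection = Steady-Glo luminescence read | controls = tunicamycin 10 µg/mL and vehicle-only wells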
L major 1uM: L. major promastigote growth inhibition, 1 uM repeat | resazurin fluorescence, 48 h | 1,100 compounds, 13% hits | AID 1258 | shares compounds with Lmaj promast | inhibition, % at 1 µM;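 active = inhibition above about 50% in both repeat tests, limit read from the data; inconclusive = one repeat under the set limit, the other over it; inactive = both repeats under the set limit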
Dynein confirm: dynein cargo transport inhibition, confirmation. shares compounds with Dynein transport. 1,000 compounds, 69% hits. calls only at 20 µM. 3617.4 GR-EGFP nuclear translocation imaging, dexamethasone-induced. AID 463116;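 active = inhibition of receptor movement into the nucleus at or above a set limit in both runs, with normal cell brightness and cell count; inconclusive = limit reached in only one run, brightness and count normal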;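 also: dexamethasone at 1 µM final in well for 30 min; nuclear minus cytoplasmic GR-EGFP mean intensity difference in channel 2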
CHOP inh conf: confirmation of CHOP induction inhibitors. inhibition, % at 10 µM. CHO-CHOP promoter luciferase reporter, tunicamycin-induced, luminescence. AID 504437. shares compounds with CHOP inh. 2,100 compounds, 45% hits;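 active = mean of three repeat readings of reporter signal inhibition above a set limit, cut at about 70% in these data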;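 also: 0% = tunicamycin plus vehicle and 100% = wells lacking tunicamycin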
Active calls of the source: *; i = inactive; ? = inconclusive; / = no result given; + = active, no number. Shown is part of a subset that was picked to be rich in hits.

SMILES	Lmaj promast	CHOP inh	T cruzi inh	UPR CHOP act	Dynein transport	XBP1 UPR activ	L major 1uM	others
CCCc1nc2ccc(NC(=O)c3cccs3)cc2c(=O)n1Cc1ccc(Cl)cc1	72*	7	52	2	0.2	-2	-7
CC(C)[C@H](NC(=O)c1ccccc1)C(=O)OCC(=O)NCCc1ccc(F)cc1	1	10	8	0	-0.95	-2	/
COC(=O)C(=C/C(C)=C/c1cccs1)C(=O)OC	62*	-196	2	16	-4*	1	21	Dynein confirm=?
O=C(COC(=O)c1ccccc1O)Nc1ccc(N2CCOCC2)cc1	/	/	/	0	/	0	/
Cc1ccccc1NC1=C/C(=N\S(=O)(=O)c2cccs2)c2ccccc2C1=O	100*	107*	57*	-5	-0.87	-6	97*	CHOP inh conf=-13
CCCCC1(C)OC(=O)C(=Cc2c[nH]c3ccccc23)C(=O)O1 (stereo unspecified)	4	64	-2	0	1.6	-1	/
COc1ccc(NC(=O)NC23CC4(C)CC(C)(CC(C)(C4)C2)C3)cc1OC	45	64	41	7	0.91	-1	/
COc1ccc(S(=O)(=O)Nc2ccc(O)c3ccccc23)cc1	100*	-7	-26	18	-3.7*	1	97*	Dynein confirm=i
Clc1ccc(C2Nc3cccc4cccc(c34)N2)cc1	/	/	-6	0	/	3	/
Cc1ccc(C(=O)NC(Cc2cccc(F)c2)C(=O)O)cc1 (stereo unspecified)	/	/	/	25	/	0	/
CCCCc1c(C)nn(-c2nnc3c4ccccc4n(C)c3n2)c1C	87*	107*	39	7	-0.071	3	-28	CHOP inh conf=38
CC(=O)N1CCN(c2c(F)c(F)c(C(F)(F)F)c(F)c2F)CC1	-8	18	-11	/	0.54	/	/
CCOC(=O)c1nnn(-c2nonc2N)c1COc1c(C=O)cccc1OC	98*	13	0	-1	-0.37	-5	-1
C=CCS(=O)(=O)c1nc2ccccc2s1	101*	-9	-36	32	-5.4*	-10	10	Dynein confirm=i
COc1ccc(/C=C(\CC(=O)O)c2nc3ccccc3s2)cc1O	-5	42	-15	0	-0.68	-1	/
CC(Nc1ccc(Cl)cc1)c1cc(Cl)ccc1O (stereo unspecified)	29	5	-8	-3	-3	3	/
COc1ccc(C(=O)C(CN2CCOCC2)c2ccccc2)cc1F (stereo unspecified)	100*	/	15	/	-4*	/	86*	Dynein confirm=+
COc1cccc(Nc2ncccc2C(=O)NCc2ccccc2)c1	6	14	/	/	-9.6	/	/	Dynein confirm=i
COc1ccc(CCNC(=O)c2c(O)c3ccccc3[nH]c2=O)cc1OC	/	/	-1	0	/	3	/
COc1cc(/C=C/C(=O)OCC(=O)NCCN2C(=O)CSC2=O)ccc1OCC#N	/	/	/	-1	/	-2	/
COc1ccc(CSCC(=O)N/N=C/c2ccc(OCC(=O)N3CCCCC3)cc2)cc1	-4	0	-17	1	-0.72	-1	/
O=C(OCC(=O)N1CCCc2ccccc21)c1ccccc1NCCO	/	/	-4	0	/	-2	/
Cc1ccccc1-c1nnc(SCC(=O)Nc2cccnc2Cl)o1	/	/	/	0	/	-2	/
CC[n+]1c(/C=C/C=C/N(C(C)=O)c2ccccc2)sc2cc(OC)ccc21	88*	0	/	/	-3.8*	/	29	Dynein confirm=+
CCC(C)(C)c1ccc(Oc2ccc(N)cc2)cc1	95*	108*	12	/	3	/	14	CHOP inh conf=125*
SMILES	Lmaj promast	CHOP inh	T cruzi inh	UPR CHOP act	Dynein transport	XBP1 UPR activ	L major 1uM	others
COC(=O)CS(=O)(=O)c1nnc([C@H](Cc2ccccc2)NC(=O)OC(C)(C)C)o1	101*	111*	4	-10	-3.9*	-11	0	Dynein confirm=+;CHOP inh conf=94*
CS(=O)(=O)c1sc(C#N)c2c1C(=O)CC(c1ccccc1)C2 (stereo unspecified)	/	107*	39	-11	-3.8*	-11	/	Dynein confirm=?
C(#Cc1ccccc1)CN1CCCCC1	-4	-41	-5	-1	-0.29	2	/
C=CCn1c(=O)c2c3c(sc2n2c(Nc4ccc(OC)cc4)nnc12)CCCC3	38	12	/	2	-0.34	4	/
C=C(C)C1Cc2c(C)nn(-c3cccc4ccccc34)c2C1 (stereo unspecified)	61*	101*	20	0	-1.4	4	-29	CHOP inh conf=31
CC(C)C[C@H](NC(=O)OC(C)(C)C)C(=O)N/N=C/C1=Cc2ccccc2OC1C (stereo partly specified)	98*	103*	69*	-1	-0.19	4	-4	CHOP inh conf=91*
CCCOc1ccc(CNC(=S)Nc2ccccc2)cc1Cl	/	/	-2	-2	/	-3	/
Cc1ccc(O)c(-c2cc(-c3ccccc3C)[nH]n2)c1	55*	106*	-4	3	-1.3	6	20	CHOP inh conf=8
Cc1ccc(-n2nnnc2CCl)cc1	96*	108*	-6	/	-6.1*	/	15	Dynein confirm=+;CHOP inh conf=-50
O=[N+]([O-])c1ccc(-n2cnc3ccccc32)c([N+](=O)[O-])c1	100*	-1	71*	1	-0.28	-3	22
CCC(C)NC(=O)c1c(N)n(/N=C/c2cccnc2)c2nc3ccccc3nc12 (stereo unspecified)	16	-2	26	7	0.99	17	/
COc1cccc(NC(=O)CN(C)C(=O)c2cc3c(s2)CCC3)c1	/	/	-4	3	/	1	/
O=C(NCCCN1CCOCC1)c1c(O)c2ccccc2[nH]c1=O	7	5	10	-1	-1	-1	/
Cn1nc(C(F)(F)F)c2cc(NC(=O)OCc3ccc(C(C)(C)C)cc3)sc21	97*	57	36	1	-0.21	1	-14
CC(=O)O[C@@H]1C[C@H]2C(C)(C)C(=O)C=C[C@]2(C)[C@H]2CC[C@@]3(C)[C@H](c4ccoc4)OC(=O)[C@H]4O[C@]43[C@@]21C	100*	-27	32	1	-3.9*	0	94*	Dynein confirm=+
CCOC(=O)N=Nc1c2ccccc2c2nc3no[nH]c3nc12	101*	105*	53	-4	0.19	-6	100*	CHOP inh conf=112*

Screening data as filed in PubChem BioAssay.
